Only some compounds are listed: those with a hit (about 2.9% of all), similar ones and a draw of the others.
OX1R antag-1 = OX1R (human) antagonism; O43613; OX1R-expressing cells, FRET antagonist read-out; inhibition, % at 6.6 µM; actives 1.8% (n = 330,000); AID 485270; in the data active means inhibition mostly above about 38%, no sharp cut-off; inactive means mostly below about 40%
Target sequence (O43613 whole entry, looked up): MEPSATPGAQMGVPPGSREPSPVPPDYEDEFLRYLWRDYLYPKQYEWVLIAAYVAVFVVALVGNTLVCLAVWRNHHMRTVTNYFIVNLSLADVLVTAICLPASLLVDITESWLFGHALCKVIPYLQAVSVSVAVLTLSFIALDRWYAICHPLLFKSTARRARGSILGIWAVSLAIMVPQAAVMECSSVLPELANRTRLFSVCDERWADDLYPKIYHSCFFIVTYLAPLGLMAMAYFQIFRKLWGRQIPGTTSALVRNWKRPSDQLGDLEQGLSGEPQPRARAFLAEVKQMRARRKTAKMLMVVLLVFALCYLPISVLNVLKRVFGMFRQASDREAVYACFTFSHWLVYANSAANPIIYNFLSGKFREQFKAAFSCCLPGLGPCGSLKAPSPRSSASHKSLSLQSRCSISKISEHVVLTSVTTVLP
CHO parental Ca = counter-screen: ATP calcium response change in parental CHO cells | AID 463079 | inhibition, % at 5.6 µM | parental CHO-K1, ATP-induced calcium, Fluo-8 fluorescence | actives 0.63% (n = 330,000);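 active means inhibition above that plate's mean sample inhibition plus 3 SD, cut at about 26% in these data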
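Material: Parental CHO cells | Reagent: ATP | Compound dosing: Single nominal dose of 5.6 µM per compound | Detection: Intracellular calcium via Fluo-8 no-wash fluorescent dye | Read-out: % inhibition of ATP-induced calcium mobilization | Benchmarks: Low control ATP plus DMSO, high control DMSO only | Replicates: Singlicate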
M1 ag parental = nonselective activator or artifact in parental CHO-K1 cells. AID 602248. activation, % at 3 µM. actives 0.48% (n = 360,000). Fluo-8 calcium fluorescence; scaled to maximal ATP response, vehicle zero; in the data active means activation above about 15%;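 further: untransfected CHO-K1 host cells lacking M1 receptor as counterscreen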
CHO-K1 Ca antag = nonselective inhibitor or artifact in parental CHO-K1 cells; ATP-induced calcium, Fluo-8 fluorescence; inhibition, % at 3 µM; actives 0.6% (n = 360,000);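 active means inhibition above a per-plate cutoff, the plate's mean sample inhibition plus 3 SD, cut at about 24% in these data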
M1 PAM parental = counter-screen for M1 PAMs: effect in parental CHO-K1 cells. AID 602247. activation, % at 3 µM. ATP EC20, Fluo-8 calcium fluorescence; 0% at ATP EC20, 100% at ATP max. actives 0.02% (n = 360,000);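 active means activation above the run cutoff, the mean activation of all test compounds plus 3 SD, cut at about 40% in these data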;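 further: peak over basal fluorescence ratio in a 140 s read after ATP addition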
OX1R antag-2 = human HCRTR1 antagonism; inhibition, % at 5 µM; O43613; AID 434989; actives 0.43% (n = 330,000); CHO/OX1R cells, Fluo-8 calcium fluorescence, orexin A;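 active means inhibition above its plate's threshold, mean inhibition of all tested compounds on the plate plus 3 SD, cut at about 37% in these data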
Each line names hits and unclear results; the compound was inactive in the other large screens.

O=C(c1ccc2nc[nH]c2c1)N1CCN(S(=O)(=O)c2cccc(Cl)c2)CC1	none (no result: OX1R antag-1, CHO parental Ca, OX1R antag-2)
CC1(C)N([O-])c2cc([N+](=O)[O-])ccc2[N+]1=O	OX1R antag-1 53.0 (no result: M1 ag parental, CHO-K1 Ca antag, M1 PAM parental)
COc1ccccc1C(=O)NC(=S)Nc1ccc(N2CCN(C(=O)c3ccco3)CC2)cc1	none
Cc1cc2ncn(CCC(=O)NC3CCCC3)c2cc1C	M1 ag parental 19.0
COC(=O)[C@]1(C)N[C@H](CN(C)S(=O)(=O)c2ccc(F)cc2)[C@@H]2C(=O)N(C)C(=O)[C@@H]21	none (no result: M1 ag parental, CHO-K1 Ca antag, M1 PAM parental)
CCn1c(C)c(C)c2cc(C(=O)NCCCN3CCCCC3C)ccc21 (stereo unspecified)	none
O=C(O)CCCC(=O)Nc1cccc([N+](=O)[O-])c1	none
CC(=O)Nc1ccc(SCC(=O)Nc2ccccc2-c2ccccc2)cc1	CHO-K1 Ca antag 30
Cc1cc(C)n(CCc2nc(-c3cc4ccccc4o3)cs2)n1	CHO parental Ca 38, OX1R antag-2 55
CCN1CCc2c(sc(NC(=O)Nc3ccc(Cl)c(Cl)c3)c2C(N)=O)C1	CHO parental Ca 93.8, M1 ag parental 94.7, CHO-K1 Ca antag 59.2, OX1R antag-2 99.5
CC(=O)Nc1ccc(NC(=O)COC(=O)c2ccc([N+](=O)[O-])o2)cc1	OX1R antag-1 36.6
CCn1c(SCC(=O)Nc2ccc3c(c2)OCCO3)nnc1-c1c[nH]c2ccccc12	OX1R antag-1 38.3
C/C=C(\C)C(=O)OC1[C@H](OC(C)=O)C2(CO)C(CC1(C)C)C1=CCC3C4(C)CCC(O[C@@H]5O[C@H](C(=O)O)[C@@H](O[C@@H]6O[C@H](CO)[C@@H](O)[C@H](O)[C@H]6O)[C@H](O)[C@H]5O[C@H]5O[C@H](CO)[C@@H](O)[C@H](O)[C@H]5O)[C@](C)(CO)C4CCC3(C)[C@]1(C)C[C@H]2O (stereo partly specified)	M1 ag parental 98, CHO-K1 Ca antag 102 (no result: OX1R antag-1, CHO parental Ca, OX1R antag-2)
CCc1ccc(S(=O)(=O)/N=C2\C=CC(=O)c3ccccc32)cc1	none (no result: M1 ag parental, CHO-K1 Ca antag, M1 PAM parental)
COc1ccc(C(=O)Nc2ccccc2C(=O)N/N=C/c2ccncc2)cc1OC	none
O=[N+]([O-])c1c(NCCCO)cc(SCc2ccco2)c2nonc12	OX1R antag-1 61.2
Cc1noc(C)c1COC(=O)c1ccc(N(C)C)cc1	none
CCCN(CCC)C(=O)c1ccc2c(c1)S(=O)(=O)c1ccccc1C2=O	none
O=C(OCC(=O)N1CCOCC1)c1cc2ccccc2oc1=O	OX1R antag-1 46
CSc1ccccc1NC(=O)CN(C)C(=O)c1c(C)nn(Cc2ccccc2)c1C	none
O=C(CCn1cccn1)N1CCCC(N2CCN(c3cccc(C(F)(F)F)c3)CC2)C1 (stereo unspecified)	none
CC(C)NS(=O)(=O)c1ccc(NC(=O)C(C)Oc2ccc(C(=O)c3ccccc3)cc2)cc1 (stereo unspecified)	CHO parental Ca 68, M1 ag parental 44, CHO-K1 Ca antag 51, OX1R antag-2 93
COc1ccccc1C(=O)NCCn1cc(SCC(=O)Nc2cc(C)on2)c2ccccc21	OX1R antag-1 42
NC(=NC(=O)c1ccc(Cl)cc1)N1N=CCC1c1ccccc1 (stereo unspecified)	CHO-K1 Ca antag 25
CC(=O)c1cccc(OCc2cc(C(=O)N3C[C@@H](C)O[C@@H](C)C3)no2)c1	CHO-K1 Ca antag 59
Cc1ccc(-c2nc3ccccc3[nH]2)cc1NC(=O)c1ccco1	none
Cc1cccc(N2CCN(CC(=O)Nc3ccc(S(=O)(=O)N4CCOCC4)cc3)CC2)c1C	CHO parental Ca 55.5
COc1ccccc1CNC(=O)c1ccc2nc3[nH]c4ccccc4c3nc2c1	OX1R antag-1 46.8
COc1cccc(CNC(=O)CSCC(=O)Nc2ccc(C)cc2)c1	none
CC(=O)Nc1ccc(C=NNc2ccc([N+](=O)[O-])cn2)cc1	none (no result: OX1R antag-1, CHO parental Ca, OX1R antag-2)
COc1cccc(NC(=O)CCC(=O)Nc2cc(OC)c(NC(=O)c3cccs3)cc2OC)c1	none (no result: OX1R antag-1, CHO parental Ca, OX1R antag-2)
CCOC(=O)COn1c(=O)c(-c2ccccc2)[n+]([O-])c2ccccc21	none
CCOc1ccc2nc3ccc4[nH]onc4c3c2c1	OX1R antag-1 44
Cc1cccc(OCc2nc(C#N)c(N3CC(C)CC(C)C3)o2)c1 (stereo unspecified)	CHO parental Ca 38
COc1ccc2ccccc2c1/C=N/NC(=O)c1nnn(-c2nonc2N)c1C(C)C	OX1R antag-1 60.4
COc1ccc(CCNC(=O)CCCc2ccccc2)cc1OC	none
O=C(Nc1ccccc1)c1cccc(NC(=O)c2ccco2)c1	none
Nc1c(SCCC(=O)O)ccc2c1C(=O)c1ccccc1C2=O	OX1R antag-1 43
O=C(CSc1nncn1-c1cccnc1)N(c1ccccc1)c1ccccc1	none
Cc1ccc([N+](=O)[O-])c(C(=O)N/N=C/c2cccnc2)c1	OX1R antag-1 41.5
Cc1ccc(N=Nc2ccc(O)cc2)c(Br)c1	CHO parental Ca 56
COc1ccc(OC)c(C(=O)N2CCC(C(=O)c3ccc(F)cc3)CC2)c1	CHO-K1 Ca antag 24
CCN(CC)c1ccc(-n2cc3c(=O)n(C)c(=O)n(C)c3c2)cc1	OX1R antag-1 74
O=C(COC(=O)c1ccc(F)cc1F)NCCNC(=O)COC(=O)c1ccc(F)cc1F	none
CCOC(=O)COn1c(=O)c(-c2ccc(OC)cc2)[n+]([O-])c2ccccc21	OX1R antag-1 45.9
O=C1NC(=Nc2ccccc2Cl)S/C1=C\c1cccc([N+](=O)[O-])c1O	none
O=C(O)c1cccc(S(=O)(=O)Nc2ccc(-c3ccccc3)cc2)c1	none
Cc1nc(C)c(-c2ccc(SCC(=O)Nc3cccc(Cl)c3)nn2)s1	none
O=C(COC(=O)Cc1ccc(F)cc1)NC(=O)c1ccccc1	none
O=S1(=O)CCOCCCN1Cc1ccccc1F	none
Cc1cc(NC(=O)c2ccc(Cl)cc2)n(CCC#N)n1	M1 ag parental 16
O=C(N=C1SC2CS(=O)(=O)CC2N1Cc1ccc(Cl)cc1)C1CCCO1 (stereo unspecified)	none
O=C(Nc1cccc(Cl)c1)O/N=C\c1ccncc1	none
CCCCCCCCCNC(=O)[C@H](NC(=O)COc1ccccc1)[C@@H]1NC(C(=O)OC)C(C)(C)S1 (stereo partly specified)	none
COc1ccccc1CNS(=O)(=O)c1ccc(-c2cc(C)no2)cc1	OX1R antag-1 66
Cn1c(=O)c(C(=O)c2ccccc2)nc2ccccc21	none
CN=C1N(C)C[C@@H]2[C@@H]3C(=O)N(Cc4ccccc4)C(=O)[C@@H]3[C@](Cc3ccccc3)(C(=O)OC)N12	none
Cc1ccc(C(=O)N(CC(C)C)c2nc3ccccc3s2)o1	none
COc1ccc(Cl)cc1NC(=O)CN(c1ccccc1)S(=O)(=O)N(C)C	OX1R antag-1 53.4
COCCCNC(=O)c1ccc([N+](=O)[O-])cc1	none
COc1ccc(CCn2nnnc2CN2CCN(C(=O)c3ccco3)CC2)cc1OC	CHO-K1 Ca antag 24
CC(=O)c1cccc(OCc2cc(C(=O)N3C[C@H]4CC[C@H]3C4)no2)c1	none
